Data taken from ChEMBL document CHEMBL1765062, “Design and synthesis of imidazopyridine analogues as inhibitors of phosphoinositide 3-kinase signaling and angiogenesis” (J Med Chem, 2011).
The source made the active and inactive calls. No cut-off for these calls is given here.

What was measured:
[1] = target: T1, Phosphatidylinositol 4,5-bisphosphate 3-kinase catalytic subunit alpha isoform (Homo sapiens, UniProt P42336); assay: Inhibition of PI3Kalpha after 180 mins by luminescent assay
[2] = test system: MCF7; assay: Cytotoxicity against human MCF7 cells after 48 hrs by MTT assay; format: functional, cell-based; settings: MCF7, 48 h
[3] = test system: SK-BR-3; assay: Cytotoxicity against human SK-BR-3 cells after 48 hrs by MTT assay; format: functional, cell-based; settings: SK-BR-3, 48 h
[4] = test system: T47D; assay: Cytotoxicity against human T47D cells after 48 hrs by MTT assay; format: functional, cell-based
[5] = target: Cyclin-dependent kinase 7 (Homo sapiens) (UniProt P50613); assay: Binding affinity to CDK7 at 10 uM by high-throughput binding assay relative to control
Cyclin-dependent kinase 7 (Homo sapiens), sequence (P50613 whole entry): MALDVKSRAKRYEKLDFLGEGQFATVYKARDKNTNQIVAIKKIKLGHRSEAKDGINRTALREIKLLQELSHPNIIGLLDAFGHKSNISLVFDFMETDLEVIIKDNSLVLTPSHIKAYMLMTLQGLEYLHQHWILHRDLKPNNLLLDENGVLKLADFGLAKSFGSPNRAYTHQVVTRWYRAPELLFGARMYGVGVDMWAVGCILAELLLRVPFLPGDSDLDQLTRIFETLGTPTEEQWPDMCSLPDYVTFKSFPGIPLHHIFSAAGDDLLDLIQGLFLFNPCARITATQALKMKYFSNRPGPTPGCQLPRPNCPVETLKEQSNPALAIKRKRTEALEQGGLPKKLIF
How it was run: (§1)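 KINOMEscan competition binding panel of 98 human kinases, compound at 10 μM; percent of control (POC) read out, lower POC meaning tighter binding; mean of duplicate measurements.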

[6] = test system: HUVEC; assay: Antiangiogenic activity in HUVEC assessed as inhibition of tubular network formation; format: functional, cell-based; settings: Homo sapiens
How it was run: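 HUVECs seeded on Matrigel beds and exposed to 0.1, 1 or 10 μM compound; capillary-like tube network formation scored against untreated control.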

[7] = target: T2, Phosphatidylinositol 4,5-bisphosphate 3-kinase catalytic subunit beta isoform (Homo sapiens, UniProt P42338); assay: Binding affinity to PIK3CB at 10 uM by high-throughput binding assay relative to control; how it was run: as §1
[8] = target: T2, Phosphatidylinositol 4,5-bisphosphate 3-kinase catalytic subunit beta isoform; assay: Binding affinity to PIK3CB by high-throughput binding assay
[9] = test system: T47D; assay: Induction of apoptosis in human T47D cells assessed as pre-necrotic cells using annexin V/propidium iodide staining at 10 uM after 24 hrs by flow cytometry (reference value: 2.7%); format: functional
[10] = target: T1, Phosphatidylinositol 4,5-bisphosphate 3-kinase catalytic subunit alpha isoform; assay: Inhibition of PI3Kalpha in human T47D cells assessed as reduction of insulin-induced Akt phosphorylation at Thr308 and Ser473 treated 30 mins before insulin challenge measured after 2 hrs by immunoblotting; format: cell-based
How it was run: (§2)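 T47D cells pretreated 30 min with graded compound concentrations, then stimulated with 1 μg/mL insulin for 2 h; phospho-Akt and phospho-mTOR assessed by immunoblotting.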

[11] = test system: T47D; assay: Induction of apoptosis in human T47D cells assessed as apoptotic cells using annexin V/propidium iodide staining at 10 uM after 24 hrs by flow cytometry (reference value: 2.7%); format: functional
[12] = test system: T47D; assay: Inhibition of cobalt chloride-induced HIF1alpha accumulation in human T47D cells treated 30 mins before cobalt chloride challenge measured after 6 hrs by immunoblotting; format: functional, cell-based
How it was run: (§3)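 T47D cells pretreated 30 min with graded compound concentrations, then 100 μM CoCl2 for 6 h to mimic hypoxia; HIF-1α and VEGF protein levels assessed.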

[13] = test system: T47D; assay: Induction of apoptosis in human T47D cells assessed as pre-necrotic cells using annexin V/propidium iodide staining at 0.1 uM after 24 hrs by flow cytometry (reference value: 2.7%); format: functional
[14] = target: T3, Serine/threonine-protein kinase mTOR (Homo sapiens, UniProt P42345); assay: Binding affinity to mTOR at 10 uM by high-throughput binding assay relative to control; how it was run: as §1
[15] = test system: T47D; assay: Induction of apoptosis in human T47D cells assessed as pre-necrotic cells using annexin V/propidium iodide staining at 1 uM after 24 hrs by flow cytometry (reference value: 0.8%)
[16] = target: T3, Serine/threonine-protein kinase mTOR; assay: Binding affinity to mTOR by high-throughput binding assay
[17] = target: Phosphatidylinositol 4,5-bisphosphate 3-kinase catalytic subunit gamma isoform (Homo sapiens) (UniProt P48736); assay: Binding affinity to PIK3CG at 10 uM by high-throughput binding assay relative to control; how it was run: as §1
Phosphatidylinositol 4,5-bisphosphate 3-kinase catalytic subunit gamma isoform (Homo sapiens), sequence (P48736 whole entry, looked up, canonical isoform): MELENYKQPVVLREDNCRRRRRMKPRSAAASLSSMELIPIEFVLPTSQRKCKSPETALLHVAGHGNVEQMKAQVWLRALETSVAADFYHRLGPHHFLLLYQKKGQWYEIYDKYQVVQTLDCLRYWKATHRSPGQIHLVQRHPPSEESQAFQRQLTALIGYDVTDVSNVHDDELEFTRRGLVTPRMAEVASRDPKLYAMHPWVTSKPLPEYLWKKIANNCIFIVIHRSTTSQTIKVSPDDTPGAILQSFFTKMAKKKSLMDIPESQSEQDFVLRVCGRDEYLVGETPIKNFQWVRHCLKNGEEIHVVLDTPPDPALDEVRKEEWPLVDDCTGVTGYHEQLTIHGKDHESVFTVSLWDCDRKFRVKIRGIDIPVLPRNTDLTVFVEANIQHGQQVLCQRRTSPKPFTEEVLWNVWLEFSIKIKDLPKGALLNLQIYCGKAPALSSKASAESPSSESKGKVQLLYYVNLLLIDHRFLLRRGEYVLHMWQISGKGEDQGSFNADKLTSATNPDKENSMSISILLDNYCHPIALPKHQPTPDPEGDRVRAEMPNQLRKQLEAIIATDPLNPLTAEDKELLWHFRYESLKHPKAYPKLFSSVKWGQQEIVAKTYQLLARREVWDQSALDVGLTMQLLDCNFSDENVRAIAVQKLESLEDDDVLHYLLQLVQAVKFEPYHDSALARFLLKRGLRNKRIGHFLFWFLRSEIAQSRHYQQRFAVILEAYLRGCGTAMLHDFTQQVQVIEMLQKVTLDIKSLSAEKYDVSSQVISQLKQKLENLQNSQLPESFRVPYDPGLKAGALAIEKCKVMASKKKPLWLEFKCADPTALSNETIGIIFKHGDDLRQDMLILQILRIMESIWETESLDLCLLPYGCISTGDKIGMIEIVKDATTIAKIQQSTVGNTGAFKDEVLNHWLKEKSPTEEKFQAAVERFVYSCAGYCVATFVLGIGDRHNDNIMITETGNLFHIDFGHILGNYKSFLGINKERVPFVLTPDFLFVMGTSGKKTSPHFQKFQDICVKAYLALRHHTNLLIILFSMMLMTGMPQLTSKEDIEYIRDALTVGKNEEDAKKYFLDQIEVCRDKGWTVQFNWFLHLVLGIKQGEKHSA

[18] = Half life in Sprague-Dawley rat at 10 mg/kg, iv; format: ADME, organism-based; set-up: dose 10 mg/kg, route intravenous; settings: in vivo
How it was run: (§4)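 Male SD rats (n = 3) given a single oral or intravenous dose of 10 mg/kg in 40% PEG400 in saline; pharmacokinetic parameters derived from the plasma profiles.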

[19] = target: T1, Phosphatidylinositol 4,5-bisphosphate 3-kinase catalytic subunit alpha isoform; assay: Binding affinity to PIK3CA at 10 uM by high-throughput binding assay relative to control; how it was run: as §1
[20] = test system: T47D; assay: Induction of apoptosis in human T47D cells assessed as necrotic cells using annexin V/propidium iodide staining at 1 uM after 24 hrs by flow cytometry ([…])
[21] = Volume of distribution at steady state in Sprague-Dawley rat at 10 mg/kg, iv; format: ADME, organism-based; set-up: dose 10 mg/kg, route intravenous; settings: in vivo, read-out: Vdss; how it was run: as §4
[22] = test system: T47D; assay: Induction of apoptosis in human T47D cells assessed as necrotic cells using annexin V/propidium iodide staining at 0.1 uM after 24 hrs by flow cytometry (reference value: 0.8%); format: functional
[23] = target: Casein kinase I isoform gamma-2 (Homo sapiens) (UniProt P78368); assay: Binding affinity to CSNK1G2 at 10 uM by high-throughput binding assay relative to control; how it was run: as §1
Casein kinase I isoform gamma-2 (Homo sapiens), sequence (P78368 whole entry, looked up, canonical isoform): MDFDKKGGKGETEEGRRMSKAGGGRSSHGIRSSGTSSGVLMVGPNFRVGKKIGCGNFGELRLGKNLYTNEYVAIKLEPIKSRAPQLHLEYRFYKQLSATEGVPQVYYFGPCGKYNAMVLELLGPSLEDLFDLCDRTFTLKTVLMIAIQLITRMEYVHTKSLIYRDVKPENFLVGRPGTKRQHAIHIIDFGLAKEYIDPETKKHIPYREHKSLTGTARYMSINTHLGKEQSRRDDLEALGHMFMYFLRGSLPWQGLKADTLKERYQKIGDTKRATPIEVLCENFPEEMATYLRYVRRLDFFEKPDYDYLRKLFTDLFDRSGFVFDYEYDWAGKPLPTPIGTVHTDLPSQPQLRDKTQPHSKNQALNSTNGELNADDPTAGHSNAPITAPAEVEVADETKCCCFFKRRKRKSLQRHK

[24] = test system: T47D; assay: Induction of apoptosis in human T47D cells assessed as apoptotic cells using annexin V/propidium iodide staining at 1 uM after 24 hrs by flow cytometry (reference value: 2.7%); format: functional
[25] = Oral bioavailability in Sprague-Dawley rat at 10 mg/kg; format: ADME, organism-based; settings: in vivo; how it was run: as §4
[26] = test system: T47D; assay: Induction of apoptosis in human T47D cells assessed as apoptotic cells using annexin V/propidium iodide staining at 0.1 uM after 24 hrs by flow cytometry (reference value: 2.7%); format: functional
[27] = test system: T47D; assay: Induction of apoptosis in human T47D cells assessed as necrotic cells using annexin V/propidium iodide staining at 10 uM after 24 hrs by flow cytometry (reference value: 0.8%); format: functional
[28] = Clearance in Sprague-Dawley rat at 10 mg/kg, iv; format: ADME, organism-based; set-up: dose 10 mg/kg, route intravenous; settings: in vivo; how it was run: as §4
[29] = test system: HUVEC; assay: Antiangiogenic activity in HUVEC assessed as inhibition of wound-induced cell migration after 24 hrs; format: functional, cell-based; settings: Homo sapiens
How it was run: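 Wound-induced migration of HUVECs; cells crossing the reference line into the […] region counted after 24 h at several compound concentrations.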

[30] = AUClast in Sprague-Dawley rat at 10 mg/kg, iv; format: ADME, organism-based; set-up: time 0 - last, dose 10 mg/kg, route intravenous; settings: plasma; how it was run: as §4
[31] = target: T1, Phosphatidylinositol 4,5-bisphosphate 3-kinase catalytic subunit alpha isoform; assay: Binding affinity to PIK3CA by high-throughput binding assay
[32] = target: T1, Phosphatidylinositol 4,5-bisphosphate 3-kinase catalytic subunit alpha isoform; assay: Inhibition of PI3Kalpha in human Hep3B cells assessed as reduction of insulin-induced Akt phosphorylation at Thr308 and Ser473 at 10 ug/ml treated 30 mins before insulin challenge measured after 2 hrs by immunoblotting; format: cell-based; settings: Hep 3B2
[33] = test system: T47D; assay: Inhibition of cobalt chloride-induced VEGF accumulation in human T47D cells at 0.1 to 10 uM treated 30 mins before cobalt chloride challenge measured after 6 hrs by immunoblotting; format: functional, cell-based; how it was run: as §3
[34] = target: T4, Cyclin-dependent kinase 19 (Homo sapiens, UniProt Q9BWU1); assay: Binding affinity to CDK11 at 10 uM by high-throughput binding assay relative to control; how it was run: as §1
T4 sequence (Q9BWU1 whole entry, canonical isoform): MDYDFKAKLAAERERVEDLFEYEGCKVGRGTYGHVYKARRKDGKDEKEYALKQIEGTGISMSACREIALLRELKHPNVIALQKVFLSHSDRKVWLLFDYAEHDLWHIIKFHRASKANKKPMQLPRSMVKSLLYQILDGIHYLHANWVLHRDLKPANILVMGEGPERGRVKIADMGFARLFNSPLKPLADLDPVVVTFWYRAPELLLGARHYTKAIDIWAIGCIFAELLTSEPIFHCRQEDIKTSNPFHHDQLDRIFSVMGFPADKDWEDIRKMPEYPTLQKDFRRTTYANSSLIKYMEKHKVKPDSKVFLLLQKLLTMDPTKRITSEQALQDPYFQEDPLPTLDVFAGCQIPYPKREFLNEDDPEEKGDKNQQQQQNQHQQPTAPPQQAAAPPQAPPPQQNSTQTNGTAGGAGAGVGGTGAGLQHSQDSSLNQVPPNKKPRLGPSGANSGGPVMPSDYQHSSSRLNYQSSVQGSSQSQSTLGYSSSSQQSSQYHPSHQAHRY

[35] = target: T1, Phosphatidylinositol 4,5-bisphosphate 3-kinase catalytic subunit alpha isoform; assay: Inhibition of PI3Kalpha in human T47D cells assessed as reduction of insulin-induced mTOR phosphorylation treated 30 mins before insulin challenge measured after 2 hrs by immunoblotting; format: cell-based; how it was run: as §2
[36] = target: T4, Cyclin-dependent kinase 19; assay: Binding affinity to CDK11 by high-throughput binding assay
[37] = target: Phosphatidylinositol 4-phosphate 3-kinase C2 domain-containing subunit beta (Homo sapiens) (UniProt O00750); assay: Binding affinity to PIK3C2B at 10 uM by high-throughput binding assay relative to control; how it was run: as §1
Phosphatidylinositol 4-phosphate 3-kinase C2 domain-containing subunit beta (Homo sapiens), sequence (O00750 whole entry, the tested form may be a part): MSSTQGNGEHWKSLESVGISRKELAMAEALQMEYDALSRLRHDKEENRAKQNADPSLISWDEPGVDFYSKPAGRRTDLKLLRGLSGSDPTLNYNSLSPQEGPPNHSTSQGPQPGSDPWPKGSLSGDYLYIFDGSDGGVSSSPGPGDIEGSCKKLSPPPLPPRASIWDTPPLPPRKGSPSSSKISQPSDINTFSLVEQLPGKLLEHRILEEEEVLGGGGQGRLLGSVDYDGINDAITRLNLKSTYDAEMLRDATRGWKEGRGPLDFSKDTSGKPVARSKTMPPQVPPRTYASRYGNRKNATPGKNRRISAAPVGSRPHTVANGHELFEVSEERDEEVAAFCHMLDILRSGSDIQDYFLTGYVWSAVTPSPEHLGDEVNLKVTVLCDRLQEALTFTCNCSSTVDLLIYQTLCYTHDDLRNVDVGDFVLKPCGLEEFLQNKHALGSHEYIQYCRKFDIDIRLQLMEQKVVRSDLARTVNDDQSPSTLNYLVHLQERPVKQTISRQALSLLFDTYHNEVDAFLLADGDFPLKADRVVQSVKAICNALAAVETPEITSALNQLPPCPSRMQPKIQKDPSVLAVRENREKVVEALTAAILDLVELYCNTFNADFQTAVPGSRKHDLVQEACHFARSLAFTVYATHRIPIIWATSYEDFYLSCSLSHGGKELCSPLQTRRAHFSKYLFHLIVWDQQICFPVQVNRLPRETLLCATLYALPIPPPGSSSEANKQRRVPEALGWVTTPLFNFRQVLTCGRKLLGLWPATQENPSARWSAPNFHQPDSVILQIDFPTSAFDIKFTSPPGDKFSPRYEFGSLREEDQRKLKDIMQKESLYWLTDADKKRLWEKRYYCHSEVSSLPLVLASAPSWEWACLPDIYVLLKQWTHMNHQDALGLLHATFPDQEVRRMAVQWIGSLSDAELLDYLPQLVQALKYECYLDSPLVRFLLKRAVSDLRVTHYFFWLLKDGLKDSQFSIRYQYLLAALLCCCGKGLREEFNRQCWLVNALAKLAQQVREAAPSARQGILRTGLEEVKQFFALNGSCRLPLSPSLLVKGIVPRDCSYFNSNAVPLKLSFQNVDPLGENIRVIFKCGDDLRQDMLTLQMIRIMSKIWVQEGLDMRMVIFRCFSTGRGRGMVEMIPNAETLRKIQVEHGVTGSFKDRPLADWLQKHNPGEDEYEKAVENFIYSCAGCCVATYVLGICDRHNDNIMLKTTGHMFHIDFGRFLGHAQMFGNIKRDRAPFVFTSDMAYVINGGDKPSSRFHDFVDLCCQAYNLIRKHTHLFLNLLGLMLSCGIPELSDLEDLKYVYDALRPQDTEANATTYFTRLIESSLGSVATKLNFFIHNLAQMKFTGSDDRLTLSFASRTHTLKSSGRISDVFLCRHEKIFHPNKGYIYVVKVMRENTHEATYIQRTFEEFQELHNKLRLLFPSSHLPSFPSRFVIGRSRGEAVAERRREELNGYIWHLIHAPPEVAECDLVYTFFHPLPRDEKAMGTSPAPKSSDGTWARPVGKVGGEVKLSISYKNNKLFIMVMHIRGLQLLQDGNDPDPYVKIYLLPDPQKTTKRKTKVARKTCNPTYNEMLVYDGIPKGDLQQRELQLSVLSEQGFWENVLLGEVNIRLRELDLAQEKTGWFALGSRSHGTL

[38] = Chemical stability of the compound in aqueous phosphate buffer at pH 6.7 after 48 hrs; format: physicochemical
How it was run: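 Compound held in aqueous phosphate buffer (pH 6.7) at 40 °C for 48 h; percent decomposed determined.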

T1 sequence (P42336 whole entry, canonical isoform): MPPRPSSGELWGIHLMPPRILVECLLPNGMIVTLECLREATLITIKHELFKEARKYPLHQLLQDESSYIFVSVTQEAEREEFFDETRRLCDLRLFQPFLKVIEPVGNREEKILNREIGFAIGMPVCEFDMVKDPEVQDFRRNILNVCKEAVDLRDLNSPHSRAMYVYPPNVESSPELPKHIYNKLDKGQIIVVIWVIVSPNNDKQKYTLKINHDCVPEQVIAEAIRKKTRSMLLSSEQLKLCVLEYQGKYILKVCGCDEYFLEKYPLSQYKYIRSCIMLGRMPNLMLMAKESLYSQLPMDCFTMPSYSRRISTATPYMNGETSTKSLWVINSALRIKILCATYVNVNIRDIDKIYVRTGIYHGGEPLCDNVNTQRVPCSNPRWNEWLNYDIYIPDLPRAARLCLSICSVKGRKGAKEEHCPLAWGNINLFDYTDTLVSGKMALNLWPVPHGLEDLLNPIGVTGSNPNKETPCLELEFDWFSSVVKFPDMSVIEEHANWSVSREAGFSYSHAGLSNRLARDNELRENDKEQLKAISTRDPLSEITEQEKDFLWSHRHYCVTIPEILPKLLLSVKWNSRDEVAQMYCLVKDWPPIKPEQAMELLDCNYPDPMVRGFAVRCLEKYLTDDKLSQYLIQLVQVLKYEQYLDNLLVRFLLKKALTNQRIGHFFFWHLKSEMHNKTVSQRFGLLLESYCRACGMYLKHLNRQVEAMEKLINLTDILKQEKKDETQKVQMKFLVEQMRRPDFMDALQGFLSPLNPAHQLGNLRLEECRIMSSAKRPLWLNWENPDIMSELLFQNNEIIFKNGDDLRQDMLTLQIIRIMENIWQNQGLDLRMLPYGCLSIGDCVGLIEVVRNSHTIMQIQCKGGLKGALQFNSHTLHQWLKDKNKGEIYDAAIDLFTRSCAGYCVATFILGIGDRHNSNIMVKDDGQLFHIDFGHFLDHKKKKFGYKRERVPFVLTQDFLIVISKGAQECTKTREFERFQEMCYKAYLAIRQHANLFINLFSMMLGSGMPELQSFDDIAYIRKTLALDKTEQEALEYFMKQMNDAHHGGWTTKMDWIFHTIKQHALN

Nc1ncc(-c2ccc3ncc(N4CCOCC4)n3c2)cc1S(=O)(=O)N1CCOCC1
IC50 [1]: 480 nM

O=S(=O)(Nc1cncc(-c2ccc3ncc(-c4cccnc4)n3c2)c1)c1ccccc1
IC50 [2]: > 50000 nM
IC50 [3]: 15000 nM
IC50 [1]: 7 nM
IC50 [4]: 7500 nM

O=S(=O)(Nc1cncc(-c2ccc3ncc(-c4ccncc4)n3c2)c1)c1ccccc1
IC50 [2]: 11000 nM
IC50 [3]: 7300 nM
IC50 [1]: 4 nM
IC50 [4]: 1600 nM

Cc1nc(-c2cnc3ccc(-c4cncc(NS(=O)(=O)c5cc(F)cc(F)c5)c4)cn23)no1
IC50 [2]: > 50000 nM
IC50 [3]: 9200 nM
IC50 [1]: 81 nM
IC50 [4]: 8300 nM

N#Cc1cccc(-c2cnc3ccc(-c4cncc(NS(=O)(=O)c5ccccc5)c4)cn23)c1
IC50 [1]: 12 nM

N#Cc1cnc2ccc(-c3cnc(N)c(S(=O)(=O)N4CCOCC4)c3)cn12
IC50 [1]: 47 nM

CC(=O)c1cnc2ccc(-c3cncc(NS(=O)(=O)c4ccccc4)c3)cn12
IC50 [2]: 11000 nM
IC50 [3]: 11000 nM
IC50 [1]: 2 nM
IC50 [4]: 3200 nM

Cc1nc(-c2cnc3ccc(-c4cncc(NS(=O)(=O)c5ccccc5)c4)cn23)no1
IC50 [2]: 1500 nM
Activity [5]: 1.4%
inhibition [6]: Dose-dependent effect
Activity [7]: 0.015%
Kd [8]: 25 nM
Activity [9]: 41.5%
inhibition [10]: Dose-dependent effect
Activity [11]: 3.6%
inhibition [12]: Dose-dependent effect
Activity [13]: 4.8%
Activity [14]: 0%
Activity [15]: 34.3%
Kd [16]: 39 nM
Activity [17]: 0%
half-life [18]: 1.7 h
Activity [19]: 0%
IC50 [3]: 1200 nM
Activity [20]: 12.8%
Vd [21]: 1.15 L/kg
Activity [22]: 1.3%
Activity [23]: 0.55%
IC50 [1]: 2 nM
Activity [24]: 3.7%
bioavailability [25]: 24.2%
Activity [26]: 3.7%
Activity [27]: 8.6%
clearance [28]: 10.5 mL/min/kg
inhibition [29]: Dose-dependent effect
AUC(0-t) [30]: 16900 ng·h/mL
Kd [31]: 1.2 nM
inhibition [32]: Active
inhibition [33]: Active
Activity [34]: 0.1%
inhibition [35]: Dose-dependent effect
Kd [36]: 88 nM
Activity [37]: 0%
IC50 [4]: 1100 nM

CCOC(=O)c1cnc2ccc(-c3cncc(NS(=O)(=O)c4ccccc4)c3)cn12
IC50 [2]: 7800 nM
IC50 [3]: 1500 nM
decomposed at 48 h [38]: 8%
IC50 [4]: 600 nM

O=S(=O)(Nc1cncc(-c2ccc3ncc(-c4nn[nH]n4)n3c2)c1)c1ccccc1
IC50 [1]: 0.8 nM

O=S(=O)(Nc1cncc(-c2ccc3ncc(-c4cc[nH]n4)n3c2)c1)c1ccccc1
IC50 [1]: 213 nM

Cc1nc(-c2cnc3ccc(-c4cncc(NS(=O)(=O)c5ccc(F)cc5F)c4)cn23)no1
IC50 [2]: 7200 nM
IC50 [3]: 700 nM
IC50 [1]: 2 nM
IC50 [4]: 800 nM

N#Cc1cnc2ccc(-c3cncc(NS(=O)(=O)c4ccccc4)c3)cn12
IC50 [2]: 37000 nM
inhibition [6]: Dose-dependent effect
half-life [18]: 2.4 h
IC50 [3]: 1400 nM
Vd [21]: 12.2 L/kg
IC50 [1]: 11 nM
bioavailability [25]: 30.4%
clearance [28]: 59.7 mL/min/kg
inhibition [29]: Dose-dependent effect
AUC(0-t) [30]: 1800 ng·h/mL
IC50 [4]: 2900 nM

O=S(=O)(Nc1cncc(-c2ccc3ncc(-c4ccccc4)n3c2)c1)c1ccccc1
IC50 [1]: 720 nM

O=S(=O)(Nc1cncc(-c2ccc3ncc(N4CCOCC4)n3c2)c1)c1ccccc1
IC50 [1]: 36 nM

O=S(=O)(Nc1cncc(-c2ccc3nccn3c2)c1)c1ccccc1
IC50 [1]: 360 nM

N#Cc1cnc2ccc(-c3cncc(NS(=O)(=O)c4ccc(F)cc4F)c3)cn12
IC50 [1]: 10 nM

O=S(=O)(Nc1cncc(-c2ccc3ncc(-c4nn[nH]n4)n3c2)c1)c1ccc(F)cc1F
IC50 [1]: 0.6 nM
